Results on two compounds are retold here after ChEMBL document CHEMBL4308835, “Fluorine-Substituted Pyrrolo[2,3- d]Pyrimidine Analogues with Tumor Targeting via Cellular Uptake by Folate Receptor α and the Proton-Coupled Folate Transporter and Inhibition of de Novo Purine Nucleotide Biosynthesis” (J Med Chem, 2018).

Activity calls are given as the source filed them. No cut-off for these calls is given here. Bounds are passed on as bounds.

Data set [1] in a line: Toxicity in NCR SCID mouse xenografted with human IGROV1 cells assessed as weight loss median nadir at 32 mg/kg, iv treated once daily for 4 days per week for 4 weeks starting from 3 days post implantation and measured after conclusion of therapy. The format is organism-based. Conditions: in vivo.
Data set [2] can be described thus: Antiproliferative activity in Chinese hamster R2 cells deficient in RFC, PCFT, and FRalpha assessed as reduction in cell growth after 96 hrs by Cell-Titer Blue assay. The format is cell-based. Particulars: Cricetulus griseus, R2, 96 h.
The nature of data set [3]: Toxicity in NCR SCID mouse xenografted with human IGROV1 cells at 32 mg/kg, iv treated once daily for 4 days per week for 3 weeks starting from 3 days post implantation. Particulars: in vivo. The format is organism-based. The essentials:
(§1)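 Female ICR SCID mice on a folate-deficient diet for 14 days before bilateral subcutaneous IGROV1 implants. Randomized at 5 mice/group. […] Body weights recorded daily; tumors measured twice weekly.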
(Xenograft models place foreign cells or tissue in a host animal.)

The target in data set [4] is T1, Reduced folate transporter (Homo sapiens) (UniProt P41440).
T1 sequence (whole entry): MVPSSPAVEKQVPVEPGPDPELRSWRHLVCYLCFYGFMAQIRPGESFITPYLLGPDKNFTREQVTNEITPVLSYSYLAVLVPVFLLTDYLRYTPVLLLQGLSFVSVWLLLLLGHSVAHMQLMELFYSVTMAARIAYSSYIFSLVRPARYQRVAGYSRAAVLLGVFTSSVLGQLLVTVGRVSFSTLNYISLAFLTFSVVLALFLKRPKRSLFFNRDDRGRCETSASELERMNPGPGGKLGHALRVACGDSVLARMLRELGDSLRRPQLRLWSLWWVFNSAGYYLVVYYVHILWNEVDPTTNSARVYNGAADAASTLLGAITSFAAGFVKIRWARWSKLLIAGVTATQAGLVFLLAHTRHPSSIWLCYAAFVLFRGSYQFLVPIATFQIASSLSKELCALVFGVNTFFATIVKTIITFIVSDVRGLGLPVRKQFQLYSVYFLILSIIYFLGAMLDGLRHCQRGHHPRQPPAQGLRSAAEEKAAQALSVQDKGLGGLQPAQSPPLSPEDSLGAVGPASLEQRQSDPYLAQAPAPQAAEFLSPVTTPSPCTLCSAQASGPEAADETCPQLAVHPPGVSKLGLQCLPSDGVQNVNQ
The data set can be described thus: Inhibition of human RFC2 expressed in human HeLa R1-11 cells assessed as reduction in [3H]MTX uptake at pH 7.2 at 1 uM measured over 2 mins relative to control. The format is cell-based.

Data set [5] relates to IGROV-1. The data set can be described thus: Antitumor activity against human IGROV1 cells xenografted in NCR SCID mouse assessed as time for tumor growth delay at 95 mg/kg, iv treated once daily for 4 days per week for 4 weeks starting from 3 days post implantation. The format is functional. Conditions: in the assay text read “32 mg/kg” for “95 mg/kg”. An outline of the steps:
(§2)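 Female ICR SCID mice, 10 weeks old, kept on a folate-deficient diet for 14 days before bilateral subcutaneous IGROV1 implants; a control cohort was fed folate-replete chow. Randomized at 5 mice/group. […] Tumors measured twice weekly; body weights recorded daily.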

Data set [6] concerns IGROV-1. The data set can be described thus: Antitumor activity against human IGROV1 cells xenografted in NCR SCID mouse assessed as median tumor burden at 32 mg/kg, iv treated once daily for 4 days per week for 3 weeks starting from 3 days post implantation and measured at day 60 post last dose (reference value: 108 mg). The format is functional. An outline of the steps: (§3)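 Female ICR SCID mice (10 weeks, ~20 g) kept on folate-deficient diet ad libitum for 14 d before bilateral subcutaneous IGROV1 implantation; a control cohort was fed standard folate-replete chow. 5 mice/group, nonselectively randomized. […] Tumors measured twice weekly, body weights daily. T/C from median tumor burdens.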

Data set [7] deals with T1, Reduced folate transporter (Homo sapiens). The data set can be described thus: Inhibition of human RFC2 expressed in human HeLa R1-11 cells assessed as reduction in [3H]MTX uptake at pH 7.2 at 10 uM measured over 2 mins relative to control. The format is cell-based.
Data set [8] concerns IGROV-1. The data set can be described thus: Anticlonogenic activity against human IGROV1 cells incubated for 24 hrs followed by compound wash out and measured after 10 days by methylene blue staining-based assay. The format is functional, cell-based. An outline of the steps:
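IGROV1 cells plated in folate-free RPMI 1640 (pH 7.2), 10% dialyzed FBS, 25 nM LCV. After 24 h adherence, exposed to drug (0–20 μM) for 24 h at pH 6.8 (25 mM PIPES/25 mM HEPES). Washed, then grown drug-free at pH 7.2 (100 mM HEPES) with 25 nM LCV for up to 10 days at 37 °C. Colonies stained with methylene blue and counted electronically. Values normalized to vehicle controls. Triplicate experiments.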

A short description of data set [9]: Toxicity in NCR SCID mouse xenografted with human IGROV1 cells assessed as weight loss median nadir at 32 mg/kg, iv treated once daily for 4 days per week for 3 weeks starting from 3 days post implantation and measured at day 14 post last dose relative to control. The format is organism-based. Conditions: in vivo. The essentials:
as §3

Data set [10] relates to IGROV-1. The data set can be described thus: Antiproliferative activity against FRalpha […] human IGROV1 KD10 cells after 96 hrs by Cell-Titer Blue assay. The format is functional, cell-based. Particulars: IGROV-1, 96 h.
Data set [11] concerns IGROV-1. The experiment in a line: Antiproliferative activity against human IGROV1 cells harboring non targeted control shRNA sequence after 96 hrs by Cell-Titer Blue assay. The format is functional, cell-based. Particulars: IGROV-1, 96 h.
Data set [12] concerns IGROV-1. The data set can be described thus: Antiproliferative activity against wild type human IGROV1 cells after 96 hrs by Cell-Titer Blue assay. The format is functional, cell-based. Conditions: IGROV-1, 96 h.
Data set [13] in a line: Toxicity in NCR SCID mouse xenografted with human IGROV1 cells assessed as weight loss median nadir at 32 mg/kg, iv treated once daily for 4 days per week for 3 weeks starting from 3 days post implantation and measured at day 18 post last dose relative to control. The format is organism-based. Conditions: in vivo. The essentials: as §1
The next data set concerns A2780. The experiment in a line: Antiproliferative activity against human A2780 cells after 96 hrs by Cell-Titer Blue assay. The format is functional, cell-based. Conditions: A2780, 96 h.
The target in data set [14] is T2, Proton-coupled folate transporter (Homo sapiens) (UniProt Q96NT5).
T2 sequence (whole entry): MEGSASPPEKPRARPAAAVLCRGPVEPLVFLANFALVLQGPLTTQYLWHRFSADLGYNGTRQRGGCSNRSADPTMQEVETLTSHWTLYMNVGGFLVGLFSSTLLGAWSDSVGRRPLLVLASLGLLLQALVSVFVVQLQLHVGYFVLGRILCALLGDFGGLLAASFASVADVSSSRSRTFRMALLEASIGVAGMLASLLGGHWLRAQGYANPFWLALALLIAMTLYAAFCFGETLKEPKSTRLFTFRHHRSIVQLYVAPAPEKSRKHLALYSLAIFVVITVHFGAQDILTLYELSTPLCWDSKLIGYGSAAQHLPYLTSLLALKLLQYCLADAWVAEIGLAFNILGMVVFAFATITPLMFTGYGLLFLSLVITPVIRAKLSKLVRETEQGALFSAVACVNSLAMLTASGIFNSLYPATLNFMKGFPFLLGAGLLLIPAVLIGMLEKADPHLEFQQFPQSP
The data set can be described thus: Inhibition of human PCFT expressed in Chinese hamster R2/PCFT4 cells assessed as reduction in [3H]MTX uptake at pH 5.5 at 1 to 10 uM measured over 2 mins. The format is cell-based.

Data set [15] addresses T3, Proton-coupled folate transporter (Homo sapiens, UniProt Q96NT5).
T3 sequence (Q96NT5 whole entry): T2 sequence (whole entry)
The experiment in a line: Inhibition of human PCFT expressed in Chinese hamster R2/PCFT4 cells assessed as reduction in [3H]MTX uptake at pH 5.5 measured over 2 mins by Dixon plot analysis. The format is cell-based. An outline of the steps:
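Competitor concentrations ranged from 0.05 to 0.5 μM. Ki was obtained by Dixon plot. Mean ± SE of four independent experiments.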

Data set [16] in a line: Toxicity in NCR SCID mouse xenografted with human IGROV1 cells assessed as weight loss median nadir at 95 mg/kg, iv treated once daily for 4 days per week for 4 weeks starting from 3 days post implantation and measured at day 14 post last dose relative to control. Conditions: in vivo. The format is organism-based.
Data set [17] deals with T2, Proton-coupled folate transporter (Homo sapiens). The data set can be described thus: Inhibition of human PCFT expressed in Chinese hamster R2/PCFT4 cells assessed as reduction in [3H]MTX uptake at pH 5.5 at 1 uM measured over 2 mins relative to control. The format is cell-based.
Data set [18] has as its system IGROV-1. The data set can be described thus: Antiproliferative activity against human IGROV1 cells at 1 to 1000 nM in presence of 320 uM AICA after 96 hrs by Cell-Titer Blue assay. The format is functional, cell-based. The essentials: (§4)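 IGROV1 cells, 2000/well, in folate-free RPMI 1640 with 10% dialyzed FBS, L-glutamine, 25 nM LCV. A range of drug concentrations was given with thymidine (10 μM), adenosine (60 μM) or AICA (320 μM) added. After 96 h, proliferation was measured by Cell-Titer Blue fluorescence. At least triplicate experiments.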

The test system of data set [19] is IGROV-1. The experiment in a line: Antiproliferative activity against human IGROV1 cells at 1 to 1000 nM in presence of 10 uM thymidine after 96 hrs by Cell-Titer Blue assay. The format is functional, cell-based. The essentials: as §4
In data set [20] the target is T2, Proton-coupled folate transporter (Homo sapiens). The experiment in a line: Inhibition of human PCFT expressed in Chinese hamster R2/PCFT4 cells assessed as reduction in [3H]MTX uptake at pH 5.5 at 10 uM measured over 2 mins relative to control. The format is cell-based.
A short description of data set [21]: Toxicity in NCR SCID mouse xenografted with human IGROV1 cells assessed as weight loss median nadir at 95 mg/kg, iv treated once daily for 4 days per week for 4 weeks starting from 3 days post implantation and measured after conclusion of therapy. Particulars: in vivo. The format is organism-based. An outline of the steps: as §2
Data set [22] concerns IGROV-1. The data set can be described thus: Antiproliferative activity against FRalpha […] human IGROV1 KD4 cells after 96 hrs by Cell-Titer Blue assay. The format is functional, cell-based. Particulars: IGROV-1, 96 h.
Data set [23] relates to IGROV-1. The data set can be described thus: Antiproliferative activity against human IGROV1 cells at 1 to 1000 nM in presence of 60 uM adenosine after 96 hrs by Cell-Titer Blue assay. The format is functional, cell-based. An outline of the steps:
as §4

The target of data set [24] is Folate receptor alpha (Homo sapiens) (UniProt P15328). The data set can be described thus: Displacement of [3H]folic acid from human FRalpha expressed in Chinese hamster RT16 cells at 10 to 1000 nM after 15 mins. The format is cell-based. The essentials: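 RT16 (FRα) or D4 (FRβ) CHO cells at ~80% confluence were washed with PBS at 4 °C, then with pH 3.5 acetate buffer to strip bound folate, then HEPES-buffered saline pH 7.4. Cells were incubated with 50 nM [³H]folic acid plus competitor (10–1000 nM) for 15 min at 4 °C, washed, and solubilized in NaOH. Bound radioactivity was normalized to protein.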
Sequence of Folate receptor alpha (Homo sapiens) (P15328 25-234 limits assumed): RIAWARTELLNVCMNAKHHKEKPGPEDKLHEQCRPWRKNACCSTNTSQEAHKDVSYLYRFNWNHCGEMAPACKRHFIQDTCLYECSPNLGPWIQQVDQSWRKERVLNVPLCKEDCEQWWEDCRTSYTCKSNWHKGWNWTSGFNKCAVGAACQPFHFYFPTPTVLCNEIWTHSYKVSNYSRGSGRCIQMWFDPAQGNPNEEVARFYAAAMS
(In general: In a radioligand displacement assay an active substance lowers the binding of a labelled ligand.)

Data set [25] in a line: Toxicity in NCR SCID mouse xenografted with human IGROV1 cells assessed as weight loss median nadir at 95 mg/kg, iv treated once daily for 4 days per week for 4 weeks starting from 3 days post implantation and measured at day 18 post last dose relative to control. The format is organism-based. Conditions: in vivo.

The IC50 is the concentration at which inhibition is half-maximal. What is called inhibition is the share of the control response that was lost under treatment. For `Nc1nc2[nH]c(CCCc3ccc(C(=O)N[C@@H](CCC(=O)O)C(=O)O)s3)cc2c(=O)[nH]1`, the Activity entry is on record as “Non-Toxic” in [1]; “Non-Toxic” in data set [3]; 108 mg in the data set on IGROV-1 [6]; 15.7% in data set [9]; 12.1% in data set [13]. Also, the IC50 came to 355 nM in [2]; 270 nM in the data set on IGROV-1 [8]; 74.6 nM in the data set with IGROV-1 [10]; 10.1 nM with IGROV-1 [11]; 16.7 nM in the data set with IGROV-1 [12]; 27.4 nM in the data set on A2780. Besides, the inhibition entry in [4] and in data set [7] was “inactive” throughout. Further, the Time in the data set on IGROV-1 [5] was 35 days. Also, the inhibition result in [14] is “Active”.

A word on the Ki: it is a measure of affinity in units of concentration, obtained from inhibition or displacement. Consider `Nc1nc2[nH]c(CCCCc3csc(C(=O)N[C@@H](CCC(=O)O)C(=O)O)c3F)cc2c(=O)[nH]1`, for which the Ki in [15] was found to be 250 nM. In addition, the IC50 in data set [2] was over 1000 nM; in the data set on IGROV-1 [22], 138 nM; with IGROV-1 [8], 200 nM; in the data set on IGROV-1 [10] it was 66.9 nM; in the data set with IGROV-1 [11], 1.79 nM; in the data set with IGROV-1 [12], 1.9 nM. This compound returned a 50% inhibitory concentration (IC50) in the data set with A2780 of 3.11 nM. Also, the Activity in data set [16] is on record as 15.7%; in data set [21], “Non-Toxic”; in [25], 12.1%. The inhibition lay in the range of 60 to 85% in data set [17] and 90 to 95% in data set [20]. For the same compound, the result in the data set with IGROV-1 [18] and in the data set with IGROV-1 [23] was inactive. For the same compound, the result in the data set with IGROV-1 [19] was Active. Further, the inhibition entry in [4] and in data set [7] was “inactive” in each case. In addition, the inhibition entry in data set [24] and in data set [14] was “Active” in each case.
